Assay outcomes: PubChem BioAssay, Broad Institute
Shown are actives, neighbours in structure and some others; about 3.8% of the full set was active somewhere.
DENV2 CPE rescue – DENV2-induced cell death inhibition; DENV2-infected cells, cytopathic effect rescue, plate reader; CPE inhibition, % at 9.99 µM; actives 1.7% (n = 350,000); in the data active = CPE inhibition above about 20%, passing the limit was not always enough; inconclusive = no clear call, values can overlap the other calls; tested in BHK-21 cells
SIRT5 block – blocks human SIRT5 desuccinylation of peptide; inhibition, % at 15 µM; actives 1.1% (n = 330,000); Purified SirT5, succinyl-peptide AMC, trypsin-coupled fluorescence; AID 652115; Q9NXA8; in the data active = inhibition above about 15%; inconclusive = no clear call, values can overlap the other calls
Target sequence (Q9NXA8 whole entry, looked up): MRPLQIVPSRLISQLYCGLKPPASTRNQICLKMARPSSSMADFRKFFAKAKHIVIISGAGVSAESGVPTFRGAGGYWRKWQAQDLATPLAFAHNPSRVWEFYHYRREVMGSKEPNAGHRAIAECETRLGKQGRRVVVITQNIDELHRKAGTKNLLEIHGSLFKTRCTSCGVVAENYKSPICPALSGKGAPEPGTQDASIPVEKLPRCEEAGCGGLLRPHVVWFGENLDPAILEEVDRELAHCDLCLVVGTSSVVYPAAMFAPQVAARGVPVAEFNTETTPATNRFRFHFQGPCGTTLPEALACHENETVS
FN deposition inh – fibronectin deposition inhibition; AID 743247; AH1F fibroblasts, Alexa488-fibronectin deposition fluorescence, overnight; inhibition, % at 12.6 µM; actives 0.086% (n = 350,000);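 active = mean inhibition across replicates of 30% or more, regardless of how many single replicates reach that level; inconclusive = mean under 30% yet at least half of replicates reach 30%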
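material = AH1F fibroblast monolayer depositing Alexa488-labelled fibronectin into matrix | amount = 10000 AH1F cells/well | buffer or medium = DMEM plus 2% serum, read in PBS | incubation = 1 h cell adhesion before compound, then overnight fibronectin incubation | detection = fluorescence at 485 nm excitation, 525 nm emission | evaluation = percent inhibition as loss of matrix-bound fibronectin fluorescence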
Xi reactivation – X-chromosome reactivation activator. actives 0.055% (n = 360,000). XiGFP mouse fibroblasts, % GFP-positive cells imaging, 3 d; cells co-treated with 5-aza-dC sensitizer; scaled so ellipticine positive control = 100%. activation, % at 7.58 µM;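 active = mean normalized replicate activation at least 10% and every replicate at or above 10%; inconclusive = only one of the two criteria met; inactive = mean below 10% and not all replicates reach 10%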
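Material: XiGFP fibroblasts, SV40-immortalized. Buffer or medium: DMEM plus 5-aza-dC sensitizer. Compound: single concentration per compound, delivered by pin transfer. Times: 3 days compound exposure. Controls: ellipticine 6 µM.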
ARNT-TACC3 inh – disruptors of human ARNT/TACC3 interaction; Q9Y6A5; AlphaScreen His-ARNT PAS-B/GST-TACC3 binding, luminescence; TACC3 fragment carries E629A point mutation; inhibition, % at 9.99 µM; actives 0.66% (n = 390,000); AID 623870;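 active = mean inhibition of replicates at least 50% and at least half of replicates each reaching 50%; inconclusive = half or more replicates reach 50% but mean below 50%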
FGF22 binding – binders of recombinant human FGF22 by thermal shift; SYPRO orange fluorescence; percent of sucrose octasulfate shift, DMSO zero; AID 651658; actives 1.5% (n = 340,000); activity (Tm shift, normalised), % at 9.99 µM;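 active = mean Tm shift, scaled 0 neutral to 100 positive control, at about 1.3% or above, every replicate too, limit read from the data; inconclusive = no clear call, values can overlap the other calls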
Target sequence (Q9HCT0 whole entry, looked up): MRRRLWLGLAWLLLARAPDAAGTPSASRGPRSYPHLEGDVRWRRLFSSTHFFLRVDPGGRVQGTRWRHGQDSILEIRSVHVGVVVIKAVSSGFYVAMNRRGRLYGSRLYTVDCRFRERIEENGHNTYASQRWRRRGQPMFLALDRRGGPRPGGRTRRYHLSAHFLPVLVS
Numbers stand for hits; 0 = inactive; ? = inconclusive; - = not tested or not shown.

SMILES | DENV2 CPE rescue | SIRT5 block | FN deposition inh | Xi reactivation | ARNT-TACC3 inh | FGF22 binding
C=CCn1c(O)c(/C=C2\C=NN=C2c2ccccc2)sc1=S | 0 | 17.6 | 0 | 0 | 0 | 0
Cc1ccc(/C=N\NC(=O)COc2ccc(C)cc2[N+](=O)[O-])cc1 | 0 | 0 | 0 | 0 | 0 | 43.2
C/C(=N\NC(=O)c1cc(-c2cccs2)nc2ccccc12)c1ccccn1 | 0 | 0 | 0 | 0 | 73 | 0
CCN(CC)N=Nc1ccc(S(N)(=O)=O)cc1 | - | 18 | 0 | 0 | 0 | 0
Cc1cccc(Nc2nc(N)nc(-c3oc4ccccc4c3C)n2)c1 | 0 | 0 | 0 | 0 | 0 | 39
CC(C)NC(=O)Nc1ccc2c(c1)C(=O)N([C@@H](C)CO)C[C@@H](C)[C@@H](CN(C)Cc1ccc(C(=O)O)cc1)O2 | 25 | 0 | - | 0 | 0 | 0
C[C@@H]1CCCCO[C@@H](CN(C)Cc2ccc(Cl)c(Cl)c2)[C@H](C)CN([C@H](C)CO)C(=O)c2cc(NS(=O)(=O)c3ccc(Cl)cc3)ccc2O1 | 0 | 0 | 0 | 0 | 0 | 0
Cc1ccc(S(=O)(=O)N2CCOCC2)cc1C(=O)Nc1nc(-c2ccccn2)cs1 | 0 | 0 | 0 | 0 | 75 | 0
C[C@H](CO)N1C[C@H](C)[C@@H](CN(C)Cc2ccc(C(F)(F)F)cc2)Oc2ccc(NS(=O)(=O)c3ccc(F)cc3)cc2CC1=O | 0 | 35 | - | 0 | 0 | 0
C[C@@H]1CN([C@@H](C)CO)S(=O)(=O)c2ccc(/C=C/c3ccccc3)cc2O[C@@H]1CN(C)Cc1ccccc1 | 0 | 19 | - | 0 | 0 | 0
COc1ccc(NC(=O)Nc2ccc3c(c2)C(=O)N([C@H](C)CO)C[C@H](C)[C@H](CN(C)Cc2ccccc2)OCCCC[C@@H](C)O3)cc1 | 26 | 0 | 0 | 0 | 0 | 0
COc1ccc2c3c([nH]c2c1)[C@@H](CO)N(C(=O)c1ccccc1)CC31CCN(C)CC1 | 31 | 0 | - | 0 | - | 0
C[C@H]1CN([C@@H](C)CO)C(=O)c2cc(C#CCN(C)C)cnc2O[C@@H]1CN(C)S(C)(=O)=O | 0 | 0 | 0 | 0 | 0 | 0
Cc1ccc(O)c(CNCCNCc2cc(C)ccc2O)c1 | 0 | 0 | 0 | 0 | 0 | 0
COCCNC(=O)[C@H]1[C@H](CO)[C@H]2Cn3c(cccc3=O)[C@@H]1N2Cc1cc(F)ccc1F | 40 | 0 | - | 0 | 0 | 0
Cc1ccc(NC(=O)NCCN2CCCCC2)cc1 | 0 | 0 | 0 | 0 | 0 | 0
CC(=O)c1cccc(NC(=O)c2ccc(NC(=O)CCS(=O)(=O)c3cccs3)cc2)c1 | 28 | 0 | 0 | 0 | - | 0
O=C(CNc1cccc(S(=O)(=O)N2CCCC2)c1)Nc1cccc(Br)c1 | ? | 0 | 0 | 0 | 0 | 0
O=C(Nc1nc(-c2nc3ccccc3s2)cs1)C1CC1 | 0 | 0 | 0 | 0 | 0 | 0
Cc1cc2cc(C#N)c(SCC(=O)Nc3nonc3C)nc2cc1C | 0 | 0 | 0 | 0 | 0 | 0
O=C(C1CC1)N1CC(=O)N2[C@H](CO)[C@H](c3ccc(C4=CCCCC4)cc3)[C@@H]2C1 | 0 | 0 | 0 | 0 | - | -
O=C(O)CCCN1C(=O)c2ccc(C(=O)c3cccc([N+](=O)[O-])c3)cc2C1=O | 0 | 0 | 0 | 0 | 0 | 43.3
CO[C@@H]1CN(C)C(=O)c2cc(NC(=O)C3CC3)ccc2OC[C@@H](C)N(C(=O)Cc2ccccn2)C[C@@H]1C | 0 | 0 | 0 | 0 | 0 | -
CCC(C(=O)NCCCN1CCOCC1)n1c2ccccc2c2nc(=O)cc(C)n21 (centres undefined) | 0 | 0 | 0 | 0 | 0 | 0
CCNC(=O)N(C)C[C@H]1N[C@@](CC)(C(=O)OC)[C@H]2C(=O)N(Cc3ccccc3)C(=O)[C@@H]12 | 28.6 | 0 | 0 | 0 | 0 | 0
SMILES | DENV2 CPE rescue | SIRT5 block | FN deposition inh | Xi reactivation | ARNT-TACC3 inh | FGF22 binding
N[C@H]1CC[C@H](CCn2cc(C3CC3)nn2)O[C@@H]1CO | 0 | 0 | - | 0 | - | -
COc1ccc2c3c([nH]c2c1)[C@H](CO)N(C(C)=O)CC31CCN(C(=O)c2cccc(F)c2)CC1 | 0 | 0 | - | 0 | - | 0
CC(C)NC(=O)Nc1ccc2c(c1)CC(=O)N([C@H](C)CO)C[C@H](C)[C@H](CN(C)C(=O)NC1CCCCC1)O2 | 0 | 0 | - | 0 | - | 0
O=C(Nc1ccc(Cl)cc1)N1C[C@@H]2[C@H](c3ccccc31)[C@H](CO)N2CC1CCCCC1 | 0 | 0 | 0 | 0 | 0 | 0
COc1ccc(S(=O)(=O)N(C)C[C@H]2Oc3ccc(NC(=O)CCN4CCOCC4)cc3CC(=O)N([C@H](C)CO)C[C@@H]2C)cc1 | 0 | 0 | 0 | 0 | 0 | 0
O=[N+]([O-])c1ccccc1N/N=C1\CC2CC=CC12 (centres undefined) | 30 | 0 | 0 | 0 | 0 | 0
C[C@H](CO)N1C[C@H](C)[C@H](CN(C)Cc2ccc(Cl)c(Cl)c2)Oc2c(NS(=O)(=O)c3ccccc3)cccc2C1=O | 0 | 0 | - | 0 | 0 | 0
